Experimental findings from ChEMBL document CHEMBL1121595, “Fluoroprostaglandins: synthesis and biological evaluation of the methyl esters of (+)-12-fluoro-, (-)-ent-12-fluoro-, (+)-15-epi-fluoro-, and (-)-ent-15 epi-12-fluoroprostaglandin F2 alpha” (1980) are described below.

One test relates to Gerbillinae. Kind of test: The compound was evaluated for the gerbil colon contraction. Format: functional.
Test [1] concerns Cricetinae gen. sp. In words: The compound was evaluated for the antifertility activity in hamster. Format: functional. The essentials:
(§1)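 Pregnant hamsters (80–90 g), ten per compound, mated one male per female. A single subcutaneous dose in ethanol was given on day 5 of pregnancy. The minimum effective dose is the lowest dose per hamster per day that leaves no pregnancies in the group of ten. Relative potency was derived by comparing this dose with that of natural PGF2α.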

For test [2], the system named is Cricetinae gen. sp. Kind of test: The compound was evaluated for the hamster uterine contraction. Format: functional, Cricetulus griseus.
The subject of test [3] is Cricetinae gen. sp. In words: The compound was evaluated for the antifertility activity in hamster; no activity observed at 50 ug. Particulars: Cricetulus griseus. Format: functional, organism-based. The essentials: as §1

Turning to `CCCCC[C@H](O)/C=C/[C@@]1(F)[C@H](O)C[C@H](O)[C@@H]1C/C=C\CCCC(=O)O`, the relative potency turned out to be 0.23 with Gerbillinae, 25 in the test with Cricetinae gen. sp. [1] and 0.65 with Cricetinae gen. sp. [2].
Regarding `CCCCC[C@@H](O)/C=C/[C@@]1(F)[C@H](C/C=C\CCCC(=O)OC)[C@H](O)C[C@@H]1O`, the relative potency with Gerbillinae came to 0.001; in the test with Cricetinae gen. sp. [1], 0.17; in the test on Cricetinae gen. sp. [2], 0.004.
As to `CCCCC[C@H](O)/C=C/[C@@]1(F)[C@H](O)C[C@H](O)[C@@H]1C/C=C\CCCC(=O)OC`, the relative potency with Gerbillinae was determined as 0.001; in the test with Cricetinae gen. sp. [1], 12.5; in the test with Cricetinae gen. sp. [2], 0.28.
Consider `CCCCC[C@@H](O)/C=C/[C@@]1(F)[C@H](O)C[C@H](O)[C@@H]1C/C=C\CCCC(=O)OC`, for which the values for the relative potency in the test with Gerbillinae, in the test on Cricetinae gen. sp. [1] and in the test on Cricetinae gen. sp. [2] were 0.011, 1 and 0.022, respectively.
Take `CCCCC[C@H](O)/C=C/[C@@]1(F)[C@H](C/C=C\CCCC(=O)OC)[C@H](O)C[C@@H]1O`: the relative potency in the test with Gerbillinae and in the test on Cricetinae gen. sp. [2] was 0.0002 throughout. For the same compound, in the test with Cricetinae gen. sp. [3], the MED result was “No activity observed at 50 ug”.
